SMILES strings stand for the structures. Values after ≈ are worked out from the molar mass of the structure shown. Where only a bound is given, the exact number is not on record here.

For data set [1], the system named is Rattus norvegicus. Description: Antiinflammatory activity in Sprague-Dawley rat assessed as reduction in carrageenan-induced paw edema at dose molar equivalent to 15 mg/kg, po after 4 hrs (RVb = 78.4+/- 2.53%). Further details: scale not given: the % may be the effect or the level left. Background: The carrageenan paw model is a standard test of acute inflammation.

A short description of data set [2]: Antioxidant activity in stomach assessed as catalase activity measured per mg of protein (RVb = 28.38 +/- 2.85 U). It counts as functional.
The test system of data set [3] is Rattus norvegicus. The data set is described as follows: Antiinflammatory activity in Sprague-Dawley rat assessed as reduction in carrageenan-induced paw edema at dose molar equivalent to 15 mg/kg, po after 3 hrs (RVb = 81.1+/- 2.43 %). Further details: scale not given: the % may be the effect or the level left.
Data set [4] concerns Rattus norvegicus. The data set is described as follows: Toxicity in Sprague-Dawley rat assessed as ulcer index at dose molar equivalent to 54 mg/kg, po. Type of data set: organism-based. Further details: dose 54 mg/kg, route oral. As to conditions: in vivo. The procedure, abridged: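 Overnight-fasted Sprague-Dawley rats given oral doses equimolar to BPA 54 mg/kg; vehicle controls. Killed 4 h after dosing; stomachs opened along greater curvature, saline-washed and scored: 0 none, 1 punctiform <1 mm, 3 filiform <5 mm, 4 punctiform >1 mm or filiform >5 mm. Mean ± SE of five experiments.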

Data set [5] has as its system Rattus norvegicus. Description: Antiinflammatory activity in Sprague-Dawley rat assessed as reduction in carrageenan-induced paw edema at dose molar equivalent to 15 mg/kg, po after 2 hrs (RVb = 68.8 +/- 2.06%). Also noted: scale not given: the % may be the effect or the level left.
Data set [6] can be described thus: Antioxidant activity in stomach assessed as myeloperoxidase activity relative to control. Type of data set: functional. The method, boiled down:
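Stomach homogenate from ulcer-study rats (0.01 M phosphate buffer), spun 10,000 rpm, 10 min, 10 °C. Supernatant mixed with o-phenylenediamine (660 µg/ml) and started with 300 mM H2O2; A492 read every 30 s for 5 min. ΔOD/min expressed as % of control activity.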

A short description of data set [7]: Antioxidant activity in stomach assessed as lipid peroxidation measured per mg of protein (RVb = 4.61 +/- 1.28 nmole). It counts as functional, tissue-based.
Data set [8] relates to Rattus norvegicus. Description: Antiinflammatory activity in Sprague-Dawley rat assessed as reduction in carrageenan-induced paw edema at dose molar equivalent to 15 mg/kg, po after 5 hrs (RVb = 65.2+/- 1.96%). Also noted: scale not given: the % may be the effect or the level left.
Data set [9] in a line: Antioxidant activity in stomach assessed as superoxide dismutase activity measured per mg of protein (RVb = 325.40 +/- 69 U). It counts as functional.
The subject of data set [10] is Mus musculus. The data set is described as follows: Analgesic activity in mouse assessed as inhibition of acetic acid-induced writhing at 10 mg/kg, po relative to control. It counts as functional. The method, boiled down:
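Male LACCA mice (25–35 g), fasted overnight, dosed orally in 0.5% CMC (0.1 ml/10 g) 1 h before 1% acetic acid, 10 ml/kg i.p. Writhes counted over 20 min starting 3 min post-challenge. % inhibition = (1 − Nt/Nc) × 100 versus vehicle controls. Mean ± SE of five experiments.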
On the technique in general: An intraperitoneal irritant provokes the stretching counted in writhing tests.

Data set [11] is described as follows: Aqueous solubility at pH. 4. It counts as physicochemical.
A short description of data set [12]: Partition coefficient log P by shake flask method. Type of data set: physicochemical. The settings on record: octanol/water. The procedure, abridged:
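Shake flask in n-octanol/phosphate buffer pH 7.4. Compound-saturated octanol shaken with an equal volume of buffer for 24 h at 25 °C, then left 30 min to separate. Both phases quantified by UV against calibration plots.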

The nature of data set [13]: Chemical stability assessed as half life of hydrolysis at pH 2. It counts as physicochemical. The settings on record: buffer. The procedure, abridged:
(§1)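 Compound dissolved in preheated HCl buffer pH 2 or isotonic phosphate buffer pH 7.4 and held at 37 °C. Pseudo-first-order rate constants taken from semilog plots of concentration versus time.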

Data set [14] is described as follows: Stability in presence of 80% human plasma assessed as half life. It counts as ADME, cell-free. The method, boiled down: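 Citrated human plasma diluted 4:1 with isotonic phosphate buffer pH 7.4 (80% plasma), preheated, shaken at 37 °C. Compound added from a 1 mg/ml stock; samples at intervals diluted and read at 253 nm for released BPA. Rate constant and t½ taken from the linear part of the log BPA concentration versus time plot.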

Data set [15] is described as follows: Chemical stability assessed as half life of hydrolysis at pH 7.4. It counts as physicochemical. The settings on record: buffer. The procedure, abridged:
as §1

Take `O=C(O)Cc1ccc(-c2ccccc2)cc1` [FELBINAC]: the Activity came out at 25.2% in data set [1]; 3.52 U/mg protein in data set [2]; 26.5% in [3]; 26.9% in data set [5]; 238.47% in data set [6]; 22.6 nM in data set [7]. For the same compound, the Activity in data set [8] is 29.1%; in [9] it was 26.2 U/mg protein. Moreover, in data set [4], the UI came out at 6.2. Also, the inhibition in vivo (commonly the percentage by which the read-out fell short of the control) at 10 mg/kg in [10] worked out at 68.6%.

In the case of `COc1cc(OC)c2c(=O)c(OC(=O)Cc3ccc(-c4ccccc4)cc3)c(-c3ccc(OC)c(OC)c3)oc2c1`, the Activity was determined as 31.6% in data set [1]; 22.4 U/mg protein in [2]; 37.5% in data set [3]; 34.2% in data set [5]; 118.93% in data set [6]; 6.42 nM in data set [7]. Moreover, the Activity in [8] amounted to 33.1%; in data set [9], 223 U/mg protein. The amount in solution in [11] (solubility) came to 14.5 µg/mL (≈ 26.2 µM). The UI in data set [4] was 0.45. In data set [12], the logP (in general, the decadic logarithm of the partition coefficient of the neutral form, usually between octanol and water) was determined as 3.95. The half-life (as a rule, how long it takes for the measured level to halve) is over 100 h in [13], 0.33 h in data set [14] and over 38 h in data set [15]. In addition, the inhibition in vivo at 10 mg/kg in data set [10] amounted to 62.4%.

The record behind these values is ChEMBL document CHEMBL1165896, “Design, synthesis and evaluation of mutual prodrug of 4-biphenylacetic acid and quercetin tetramethyl ether (BPA-QTME) as gastrosparing NSAID” (Eur J Med Chem, 2010).
